Laboratory results taken from ChEMBL document CHEMBL1681735, “One step synthesis of 2-hydroxymethylisoflavone and their osteogenic activity” (2011).
Activity calls are given as the source filed them. The calls are words filed in the database; no cut-off is given here.

What was measured:
Calvarial cell [1] = assay: Induction of osteoblast differentiation in rat Calvarial cells assessed as increase in alkaline phosphatase activity at 10^-12 to 10^-6 M by spectrophotometry; type: functional, cell-based
Method in brief: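 Rat calvarial osteoblasts trypsinized at 70–80% confluence (0.02% trypsin-EDTA). 2 × 10³ cells seeded in α-MEM with 10% FBS plus 50 µg/ml ascorbate and 10 mM glycerophosphate. Exposed to 10^-12 to 10^-6 M for 48 h; isoformononetin 10^-8 M as positive control. Total ALP read at 405 nm with PNPP 10 mmol/L in diethanolamine buffer (1 mol/L, pH 9.8), 0.5 mmol/L MgCl₂. Mean SEM, n = 6.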

[2] = (§1) Induction of osteogenic activity in rat Calvarial cells assessed as fold increase in Runx-2 gene expression after 48 hrs by qPCR relative to untreated control; type: functional, Calvarial cell
Method in brief: (§2)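 Osteoblasts cultured with or without compound for 48 h, then qPCR. Cycling: 95 °C 5 min, then 40 cycles of 94 °C 2 min, 62 °C 30 s annealing/extension and 72 °C 30 s. Normalized to GAPDH. Compared with vehicle-treated cells; mean SEM, n = 3.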

Calvarial cell [3] = assay: (§3) Induction of osteogenic activity in rat Calvarial cells assessed as fold increase in BMP-2 gene expression after 48 hrs by qPCR relative to untreated control; type: functional; method in brief: as §2
Calvarial cell [4] = assay: (§4) Induction of osteogenic activity in rat Calvarial cells assessed as fold increase in OCN gene expression after 48 hrs by qPCR relative to untreated control; type: functional; method in brief: as §2
[5] = as §3; type: functional, Calvarial cell; method in brief: as §2
[6] = as §4; type: functional, Calvarial cell; method in brief: as §2
Calvarial cell [7] = assay: as §1; type: functional; method in brief: as §2

Compound | Activity (Calvarial cell [1]) | fold change (FC) [2] | Activity (Calvarial cell [3]) | Activity (Calvarial cell [4]) | fold change (FC) [5] | fold change (FC) [6] | Activity (Calvarial cell [7])
O=c1c(-c2ccccc2)c(CO)oc2cc(O)ccc12 | Active | 6.5 | inactive | inactive |  |  | 
COc1ccc(-c2c(CO)oc3ccccc3c2=O)c(O)c1 | Active | 8 |  |  | 2 | 2 | 
COc1ccc(-c2c(CO)oc3cc(O)ccc3c2=O)cc1 | Active |  | inactive | inactive |  |  | inactive
O=c1c(-c2ccccc2)c(CO)oc2ccccc12 | Active |  |  | inactive | 2.5 |  | inactive
